# Scp1 inh: Scp-1 phosphatase inhibitors, primary screen, biochemical, colorimetric, uHTS. Carboxy-terminal domain RNA polymerase II polypeptide A small phosphatase 1 (Homo …. inhibition, % at 20 µM. actives 0.88% (n = 340,000). Recombinant Scp1, phosphopeptide, malachite green phosphate absorbance. AID 493091, 2011;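 active = inhibition above about 50% at 20 µM, limit read from the data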;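 note: plate controls were DMSO wells with enzyme for no effect and wells lacking enzyme for full effect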
#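 assay system = SCP-1 phosphatase catalytic domain, residues 76-261 | buffer or medium = 50 mM Tris acetate pH 5.5, 0.005% Tween-20, 10 mM MgCl2 | incubation = enzyme reaction 45 min at room temperature, colour 5 min, stabilisation 30 min | signal = Phosphate-binding colour reagent, absorbance read at 630 nm | measure = % inhibition at 20 µM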
# STEP block: STEP phosphatase inhibitors, primary screen, biochemical, fluorescence intensity, uHTS | inhibition, % at 20 µM | recombinant STEP, OMFP fluorogenic substrate | Tyrosine-protein phosphatase non-receptor type 5 (Homo sapiens), P54829 | actives 0.25% (n = 360,000);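 active = inhibition at 20 µM, scaled per plate between control wells, above about 37%, limit read from the data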;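 note: 0% = DMSO with enzyme and substrate and 100% = substrate only without enzyme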
#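 Assay system: isolated STEP enzyme / Timing: 20 min at room temperature, dark / Doses: 20 µM, 1% DMSO / Technique: fluorescence intensity, excitation 480 nm, emission 540 nm / Reagent: fluorogenic phosphatase substrate OMFP at 25 µM final / Measure: percent inhibition scaled to no-enzyme and uninhibited-enzyme controls, plate-pattern corrected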
# DNMT1 inh: human DNMT1 methyltransferase inhibitors, primary screen, biochemical, molecular beacon, fluorescence, HinP1I cleavage, uHTS; inhibition (reported as % activation of signal), % at 10 µM; AID 588458, 2011; DNA (cytosine-5)-methyltransferase 1 (Homo sapiens), P26358; actives 0.83% (n = 360,000); in the data active = inhibition above about 50%
# Target sequence (P26358 504-1616 limits assumed): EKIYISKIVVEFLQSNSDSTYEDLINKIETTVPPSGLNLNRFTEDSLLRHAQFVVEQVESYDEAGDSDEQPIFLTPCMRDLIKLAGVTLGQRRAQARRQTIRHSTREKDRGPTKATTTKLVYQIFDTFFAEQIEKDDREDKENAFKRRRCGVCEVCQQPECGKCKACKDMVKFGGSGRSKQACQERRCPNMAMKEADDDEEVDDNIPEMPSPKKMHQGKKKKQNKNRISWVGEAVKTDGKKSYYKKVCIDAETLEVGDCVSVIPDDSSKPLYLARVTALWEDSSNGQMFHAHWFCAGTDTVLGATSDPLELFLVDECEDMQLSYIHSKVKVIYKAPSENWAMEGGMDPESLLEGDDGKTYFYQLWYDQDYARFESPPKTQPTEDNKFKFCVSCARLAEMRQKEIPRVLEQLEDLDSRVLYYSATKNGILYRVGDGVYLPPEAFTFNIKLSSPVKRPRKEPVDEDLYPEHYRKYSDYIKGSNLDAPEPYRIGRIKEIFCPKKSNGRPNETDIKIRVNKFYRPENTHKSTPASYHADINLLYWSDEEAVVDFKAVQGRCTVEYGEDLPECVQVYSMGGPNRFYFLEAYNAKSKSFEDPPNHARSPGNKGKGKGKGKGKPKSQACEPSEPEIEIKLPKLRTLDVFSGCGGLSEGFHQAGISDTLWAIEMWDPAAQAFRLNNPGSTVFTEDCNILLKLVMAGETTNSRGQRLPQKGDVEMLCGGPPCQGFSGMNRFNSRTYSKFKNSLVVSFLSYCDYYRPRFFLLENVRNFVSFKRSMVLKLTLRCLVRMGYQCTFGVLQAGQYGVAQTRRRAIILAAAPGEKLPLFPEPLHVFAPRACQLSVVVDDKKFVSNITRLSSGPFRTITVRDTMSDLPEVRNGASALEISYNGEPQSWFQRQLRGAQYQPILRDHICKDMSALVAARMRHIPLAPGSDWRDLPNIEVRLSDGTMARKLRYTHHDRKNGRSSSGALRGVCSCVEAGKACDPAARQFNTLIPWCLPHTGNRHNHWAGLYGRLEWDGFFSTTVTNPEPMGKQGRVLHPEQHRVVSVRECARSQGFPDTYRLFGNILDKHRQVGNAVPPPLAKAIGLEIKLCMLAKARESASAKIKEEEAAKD
# LMPTP inh: LMPTP phosphatase inhibitors, primary screen, biochemical, fluorescence intensity, uHTS. Low molecular weight phosphotyrosine protein phosphatase (Homo sapiens), P24666. recombinant LMPTP-A, OMFP fluorogenic substrate. inhibition, % at 20 µM. actives 0.22% (n = 360,000). AID 651560, 2012;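 active = compounds that cut the enzyme signal by at least half of the control window in the single-dose screen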;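 note: plate controls were DMSO wells with enzyme plus substrate for no effect and substrate without enzyme for full effect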
#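 test system = LMPTP-A | amount = 0.625 nM LMPTP-A final | reagent = fluorogenic phosphatase substrate OMFP at 400 µM final | incubation = 50 min at room temperature | benchmarks = no-enzyme low control, uninhibited high control | medium = Bis-Tris pH 6.0, DTT, detergent | signal = fluorescence intensity of OMFP turnover product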
# SUMO1-SIM PPI: modulators of SUMO1 protein-protein interactions, primary screen, biochemical, uHTS | AID 602429, 2012 | SUMO1 binding to a labelled peptide, TR-FRET, 1 h | actives 0.33% (n = 360,000) | inhibition, % at 20 µM | Small ubiquitin-related modifier 1 (Homo sapiens), P63165; in the data active = inhibition above about 37%
# * = called active by the depositor; . = no result given; ! = not active in a repeat. The list is not random: actives were taken first. Their share in the collection is about 1.8%.
SMILES,Scp1 inh,STEP block,DNMT1 inh,LMPTP inh,SUMO1-SIM PPI
Cc1ccc(S(=O)(=O)/N=C2\C=C(Nc3cccc(C(=O)O)c3)C(=O)c3ccccc32)cc1,-7,3,60*,8,39
O=C1CCCC/C=C\C[C@H](CC(=O)N(CCO)Cc2ccccc2)C(=O)NCCO1,-6,-2,3,-1,4
CCc1cc2c(NCC3CCCO3)nc(C)nc2s1 (configuration not stated),0,-3,-1,-2,-6
CC(C)CCNC(=O)C1CCN(S(=O)(=O)c2ccc3nc4c(c(C(=O)O)c3c2)CCCCC4)CC1,-8,-2,-1,-1,0
Cc1cc(C)c(S(=O)(=O)/N=C2\C=C(NS(=O)(=O)c3ccccc3)C(=O)c3ccccc32)c(C)c1,-10,2,-28,2,-4
CC(/C=C1\SC(=S)N(CCCC(=O)Nc2ccc(C(=O)O)cc2)C1=O)=C\c1ccccc1,-11,2,48,49*,9
Cc1cc(O)c(C=O)c2c1C(=O)Oc1c(CO)c(O)c3c(c1O2)C(O)OC3=O (configuration not stated),77*,46*,57*,57*,103*
COc1cc(C(=O)NC(C)Cc2ccccn2)ccc1OC1CCN(C(C)=O)CC1 (configuration not stated),-9,0,-1,-1,2
O=[N+]([O-])c1c(Nc2ccc(O)cc2)cc(Cl)c2nonc12,-13,49*,27,0,-23
COc1ccc(N2CCN(S(=O)(=O)c3ccc(C(=O)NC4CCCC4)cc3)CC2)cc1,-2,-3,9,-2,51*
O=C(NC1CCCCCC1)C(Cc1ccccc1)n1cccc1 (configuration not stated),-7,4,2,0,-3
NC(=O)c1ccc(NCCc2cccs2)cc1,.,-1,-3,-1,39*
O=C(Nc1cccc(NC(=O)c2ccc(-c3ccc(Br)cc3)o2)c1)c1ccco1,-9,1,-14,5,44*
C#CCOc1ccc2c3c(c(=O)oc2c1)CCCC3,-5,-1,2,0,3
S=c1[nH]nc2ccc3ccccc3n12,.,0,-1,71*,-3
Nc1cccc2cc(S(=O)(=O)O)ccc12,62*,22,62*,4,25
O=C(c1ccccc1)c1c2c(cc3sc4ccccc4[n+]13)-c1cccc3cccc-2c13,-4,3,58*,69*,-18
Cc1c(Br)c([N+](=O)[O-])nn1CC(=O)NCCc1ccc(Cl)cc1,0,0,-2,1,43*
O=C(CSc1n[nH]c(=O)[nH]c1=O)Nc1ccc2c(c1)C(=O)c1ccccc1C2=O,82*,88*,45,69*,96*
CC1(OC(=O)c2cccs2)C(=O)C=C2C=C3CCCN3C=C2C1=O (configuration not stated),55*,9,100*,11,23
CCCCCC(=O)Nc1cc(S(=O)(=O)O)cc2cc(S(=O)(=O)O)cc(O)c12,102*,99*,-19,96*,119*
Cc1ccc(-n2c(N)c(C(=O)N3CCN(C)CC3)sc2=S)cc1,-8,96*,-5,-1,-15
CC1(C(=O)NS(=O)(=O)c2ccccc2)CCN1C(=O)c1ccc(C2CCCCC2)cc1 (configuration not stated),.,-4,3,-2,3
COc1cccc(C(=O)NC(=S)N2c3ccccc3CC2C)c1OC (configuration not stated),-6,-1,3,-1,43*
O=[N+]([O-])c1nn(-c2cccc(Cl)c2)n(O)c1=NCc1cccnc1,9,0,0,0,43*
SMILES,Scp1 inh,STEP block,DNMT1 inh,LMPTP inh,SUMO1-SIM PPI
COc1cc(/C=C2\CCc3c2nc2ccccc2c3C(=O)O)cc(OC)c1OC,71*,42*,97*,8,48*
Cn1cnnc1SCC(=O)Nc1ncc([N+](=O)[O-])s1,75*,7,84*,22,4
COC(=O)c1c(C)[nH]c(C(=O)OCC(=O)c2c(N)n(CC(C)C)c(=O)n(C)c2=O)c1C,-8,-2,-9,0,2
Cc1ccnc(NC(c2cccnc2)c2ccc3cccnc3c2O)c1 (configuration not stated),-13,9,-2,54*,-12
Cc1ccc(CNC(=O)C2(C)CCN2C(=O)Cc2ccc(C(C)(C)C)cc2)cc1 (configuration not stated),.,0,0,1,-7
CC(=O)NC(CC(=O)Nc1ccc(S(=O)(=O)NC2=NCCCCC2)cc1)c1ccccc1 (configuration not stated),-4,1,4,-1,-3
Cc1ccc(S(=O)(=O)N(C)c2ccc(C(=O)NCc3ccccc3F)cc2)cc1,-5,0,-1,1,5
Cc1ccc(S(=O)(=O)Nc2ccc3c(c2)C(=O)N([C@@H](C)CO)C[C@@H](C)[C@@H](CN(C)S(=O)(=O)c2ccccc2)OCCCC[C@H](C)O3)cc1,.,5,-13,2,43*
O=c1c2c(-c3ccc([N+](=O)[O-])cc3)ccnc2[nH]n1-c1ccccc1,-10,2,1,5,-24
Cc1ccc(C2/C=C\CC(NC(=O)OCC3c4ccccc4-c4ccccc43)CC(=O)N2Cc2ccccc2)cc1 (configuration not stated),-1,2,2,4,-3
CC(C)Nc1ccc(Nc2ccnc3cc4ccccc4cc23)cc1,-4,4,66*,22,-69
N#Cc1c(SCC(=O)Nc2ccccc2C(F)(F)F)sc2c(O)cc(=O)[nH]c12,23,6,5,1,2
Cc1ccc(O)c(N=CC2=C(O)c3ccccc3C2=O)c1,-10,2,57*,4,15
O=C(CN1C(=O)C2C3C=CC(C3)C2C1=O)OCC(=O)c1ccc(Cl)c([N+](=O)[O-])c1 (configuration not stated),-5,4,2,0,-9
C[C@H](NC(=O)c1ncn2c1c(=O)[nH]c1ccccc12)c1ccccc1,.,0,7,0,11
C[N+]12CCCCC1C(COC(=O)c1ccc3c(c1)OCO3)CCC2 (configuration not stated),106*,2,2,-1,1
Cc1oc2c(C)c3oc(=O)c(CCC(=O)O)c(C)c3cc2c1-c1ccccc1,18,2,3,4,38*
CC(=O)Nc1ccc(NC(=O)C(C)OC(=O)c2ccc3c(c2)OCCO3)cc1 (configuration not stated),-2,-2,2,-2,0
Cc1ccc(S(=O)(=O)NCCN2CCNC2=O)cc1,-8,-2,1,0,-4
CCOC(=O)c1sc2nc(C)nc(N3CCN(S(=O)(=O)c4ccccc4)CC3)c2c1C,11,9,-4,2,-17
O=C(O)c1ccc(S(=O)(=O)/N=C2\C=C(Nc3ccccc3F)C(=O)c3ccccc32)cc1,-1,5,74*,10,75*
C/C(=N\S(=O)(=O)c1ccc(C)cc1)N(C)C,-4,-2,9,0,45*
